Source: ChEMBL document CHEMBL1125609, “Nucleosides and nucleotides. 97. Synthesis of new broad spectrum antineoplastic nucleosides, 2'-deoxy-2'-methylidenecytidine (DMDC) and its derivatives” (J Med Chem, 1991)
Converted amounts (≈) assume the structure as drawn.

Columns and labels:
[1] = test system: L1210; test: In vitro cytotoxic activity against Murine leukemia L1210 cells.; format: functional, cell-based; settings: Mus musculus
How it was run: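 L1210 murine leukemia cells seeded at 1 × 10⁴/well, exposed with or without compound for 72 h; MTT then added and OD 570 nm read. % inhibition = [1 − OD sample/OD control] × 100; IC50 (μg/mL) taken as concentration giving 50% growth inhibition.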

[2] = test system: KB; test: In vitro inhibitory activity against Human oral epidermoid carcinoma (KB) cell line.; format: functional, cell-based
How it was run: (§1)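 Each tumor cell line seeded at 1 × 10⁴/well and incubated with or without compound for 72 h; growth measured by MTT reduction, OD 570 nm, % inhibition relative to untreated control wells. IC50 (μg/mL) is the concentration giving 50% inhibition of cell growth.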

[3] = test system: T-24; test: In vitro inhibitory activity against Human bladder transitional-cell carcinoma (T-24) cell line.; format: functional, cell-based; how it was run: as §1
[4] = test system: PC-13; test: In vitro inhibitory activity against Human lung large-cell carcinoma (PC-13) cell line.; format: functional, cell-based; how it was run: as §1
[5] = test system: PC10; test: In vitro inhibitory activity against Human lung squamous cell carcinoma (PC-10) cell line.; format: functional, cell-based; how it was run: as §1
[6] = test system: PC-6; test: In vitro inhibitory activity against Human lung small-cell carcinoma (PC-6) cell line.; format: functional, cell-based; how it was run: as §1
[7] = test system: HL-60; test: In vitro inhibitory activity against Human promyelocytic leukemia (HL-60) cell line.; format: functional, cell-based; how it was run: as §1
[8] = test system: TE-2; test: In vitro inhibitory activity against Human esophagus adenocarcinoma (TE-2) cell line.; format: functional, cell-based; how it was run: as §1
[9] = test system: PC-14; test: In vitro inhibitory activity against Human lung adenocarcinoma (PC-14) cell line.; format: functional, cell-based; how it was run: as §1
[10] = test system: KATO III stomach cancer cell line; test: In vitro inhibitory activity against Human gastric carcinoma (KATO III) cell line.; format: functional, cell-based; how it was run: as §1
[11] = test system: B16; test: In vitro inhibitory activity against Mouse melanoma (B16) cell line.; format: functional, cell-based; how it was run: as §1
[12] = test system: U-937; test: In vitro inhibitory activity against Human histiocytic lymphoma (U-937) cell line.; format: functional, cell-based; how it was run: as §1
[13] = test system: CCRF-CEM; test: In vitro inhibitory activity against Human T-cell acute lymphoblastoid leukemia (CCRF CEM) cell line.; format: functional, cell-based; how it was run: as §1
[14] = test system: P-36 (Homo sapiens); test: In vitro inhibitory activity against Human melanoma (P-36) cell line.
[15] = test system: SW480; test: In vitro inhibitory activity against Human colon adenocarcinoma (SW-480) cell line.; format: functional, cell-based; how it was run: as §1
[16] = test system: Lewis lung carcinoma cell line; test: In vitro inhibitory activity against Mouse Lewis lung carcinoma (3LL) cell line.; format: functional, cell-based; how it was run: as §1
[17] = test system: MOLT-4; test: In vitro inhibitory activity against Human T-cell acute lymphoblastic leukemia (MOLT-4) cell line.; format: functional, cell-based; how it was run: as §1

C=C1[C@H](n2ccc(=O)[nH]c2=O)O[C@H](CO)[C@H]1O
IC50 [1]: > 100 µg/mL

Nc1ccn([C@@H]2O[C@H](CO)[C@@H](O)[C@@H]2O)c(=O)n1 [CYTARABINE]
IC50 [2]: 30.5 µg/mL (≈ 125 µM) | IC50 [3]: 0.5 µg/mL (≈ 2.06 µM) | IC50 [4]: > 100 µg/mL | IC50 [5]: > 100 µg/mL | IC50 [6]: 50 µg/mL (≈ 206 µM) | IC50 [7]: > 0.1 µg/mL | IC50 [8]: > 100 µg/mL | IC50 [9]: > 100 µg/mL | IC50 [10]: > 100 µg/mL | IC50 [11]: 0.24 µg/mL (≈ 0.987 µM) | IC50 [12]: 0.46 µg/mL (≈ 1.89 µM) | IC50 [13]: 0.32 µg/mL (≈ 1.32 µM) | IC50 [14]: 11.1 µg/mL (≈ 45.6 µM) | IC50 [15]: > 100 µg/mL

C#Cc1cn(C2O[C@H](CO)[C@H](O)C2=C)c(=O)[nH]c1=O (stereo partly drawn)
IC50 [1]: > 100 µg/mL

C=C1C(n2cc(CC)c(N)nc2=O)O[C@H](CO)[C@@H]1O (stereo partly drawn)
IC50 [1]: > 100 µg/mL

C=C1C(n2cc(Cl)c(=O)[nH]c2=O)O[C@H](CO)[C@@H]1O (stereo partly drawn)
IC50 [1]: > 100 µg/mL

C=C1C(n2cc(Cl)c(N)nc2=O)O[C@H](CO)[C@@H]1O (stereo partly drawn)
IC50 [1]: > 100 µg/mL

C=C1C(n2cc(F)c(=O)[nH]c2=O)O[C@H](CO)[C@@H]1O (stereo partly drawn)
IC50 [1]: > 100 µg/mL

C=C1C(n2cc(C)c(N)nc2=O)O[C@H](CO)[C@@H]1O (stereo partly drawn)
IC50 [2]: > 100 µg/mL | IC50 [3]: > 100 µg/mL | IC50 [4]: > 100 µg/mL | IC50 [5]: > 100 µg/mL | IC50 [6]: > 100 µg/mL | IC50 [7]: 3 µg/mL (≈ 11.8 µM) | IC50 [16]: > 100 µg/mL | IC50 [1]: 58 µg/mL (≈ 229 µM) | IC50 [8]: > 100 µg/mL | IC50 [9]: > 100 µg/mL | IC50 [10]: > 100 µg/mL | IC50 [11]: > 100 µg/mL | IC50 [12]: > 10 µg/mL | IC50 [13]: > 1 µg/mL | IC50 [14]: > 100 µg/mL | IC50 [17]: > 100 µg/mL | IC50 [15]: > 100 µg/mL

C=C1C(n2cc(I)c(=O)[nH]c2=O)O[C@H](CO)[C@@H]1O (stereo partly drawn)
IC50 [1]: > 100 µg/mL

C=C1C(n2cc(CC)c(=O)[nH]c2=O)O[C@H](CO)[C@@H]1O (stereo partly drawn)
IC50 [1]: > 100 µg/mL

C=C1C(n2ccc(N)nc2=O)O[C@H](CO)[C@@H]1O (stereo partly drawn)
IC50 [2]: 1.4 µg/mL (≈ 5.85 µM) | IC50 [3]: 1.1 µg/mL (≈ 4.6 µM) | IC50 [4]: 1 µg/mL (≈ 4.18 µM) | IC50 [5]: > 100 µg/mL | IC50 [6]: 39 µg/mL (≈ 163 µM) | IC50 [7]: 0.04 µg/mL (≈ 0.167 µM) | IC50 [16]: 16 µg/mL (≈ 66.9 µM) | IC50 [1]: 0.37 µg/mL (≈ 1.55 µM) | IC50 [9]: > 100 µg/mL | IC50 [10]: 8.3 µg/mL (≈ 34.7 µM) | IC50 [11]: 3 µg/mL (≈ 12.5 µM) | IC50 [12]: 0.44 µg/mL (≈ 1.84 µM) | IC50 [13]: 0.067 µg/mL (≈ 0.28 µM) | IC50 [14]: 0.36 µg/mL (≈ 1.5 µM) | IC50 [17]: 0.041 µg/mL (≈ 0.171 µM)

C=C1C(n2cc(Br)c(N)nc2=O)O[C@H](CO)[C@@H]1O (stereo partly drawn)
IC50 [1]: > 100 µg/mL

C=C1C(n2cc(Br)c(=O)[nH]c2=O)O[C@H](CO)[C@@H]1O (stereo partly drawn)
IC50 [1]: > 100 µg/mL

C=C1C(n2cc(I)c(N)nc2=O)O[C@H](CO)[C@@H]1O (stereo partly drawn)
IC50 [1]: > 100 µg/mL

C=C1C(n2cc(F)c(N)nc2=O)O[C@H](CO)[C@@H]1O (stereo partly drawn)
IC50 [2]: 1.4 µg/mL (≈ 5.44 µM) | IC50 [3]: 0.94 µg/mL (≈ 3.65 µM) | IC50 [4]: 1.4 µg/mL (≈ 5.44 µM) | IC50 [5]: > 100 µg/mL | IC50 [6]: 16 µg/mL (≈ 62.2 µM) | IC50 [7]: 0.053 µg/mL (≈ 0.206 µM) | IC50 [16]: 22 µg/mL (≈ 85.5 µM) | IC50 [1]: 0.33 µg/mL (≈ 1.28 µM) | IC50 [8]: 1.8 µg/mL (≈ 7 µM) | IC50 [9]: > 100 µg/mL | IC50 [10]: 8.3 µg/mL (≈ 32.3 µM) | IC50 [11]: 9.2 µg/mL (≈ 35.8 µM) | IC50 [12]: 0.4 µg/mL (≈ 1.56 µM) | IC50 [13]: 0.1 µg/mL (≈ 0.389 µM) | IC50 [14]: 0.25 µg/mL (≈ 0.972 µM) | IC50 [17]: 0.03 µg/mL (≈ 0.117 µM) | IC50 [15]: 4.4 µg/mL (≈ 17.1 µM)

C=C1C(n2cc(C)c(=O)[nH]c2=O)O[C@H](CO)[C@@H]1O (stereo partly drawn)
IC50 [1]: 50 µg/mL (≈ 197 µM)

O=c1[nH]cc(F)c(=O)[nH]1 [FLUOROURACIL]
IC50 [2]: 12.1 µg/mL (≈ 93 µM) | IC50 [5]: > 100 µg/mL | IC50 [7]: 1.3 µg/mL (≈ 9.99 µM) | IC50 [9]: 10 µg/mL (≈ 76.9 µM) | IC50 [10]: 3.7 µg/mL (≈ 28.4 µM) | IC50 [11]: 2.6 µg/mL (≈ 20 µM) | IC50 [12]: 3.5 µg/mL (≈ 26.9 µM) | IC50 [14]: 10.7 µg/mL (≈ 82.3 µM)
